In ChEMBL document CHEMBL4680104, “Structure-Based Optimization of Small-Molecule Inhibitors for the β-Catenin/B-Cell Lymphoma 9 Protein-Protein Interaction” (J Med Chem, 2018) one finds Ki and Drug uptake data, which are given here for two molecules.

Series [1] is described as follows: Inhibition of protein interaction between C-terminal 6x-histidine tagged full-length beta-catenin (1 to 781 residues) (unknown origin)/N-terminal biotinylated human E-cadherin (824 to 877 residues) incubated for 1 hr by Alpha-screen competitive inhibition assay. In short, it runs like this: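 Full-length β-catenin (residues 1–781) with a C-terminal His6 tag was expressed in E. coli BL21(DE3) after IPTG induction at 20 °C. It was purified by Ni-NTA, anion-exchange and size-exclusion chromatography. For the assay, 40 nM β-catenin was preincubated for 30 min at 4 °C with 5 nM biotinylated BCL9 or 10 nM biotinylated E-cadherin. Inhibitor was then added for 1 h at 4 °C, followed by 10 μg/mL donor and acceptor beads for 1 h at 4 °C. IC50 was obtained by nonlinear fit and converted to Ki by the Nikolovska-Coleska method. Triplicate, mean ± SD.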
(In general: Alpha assays give light when donor and acceptor beads are brought close together.)

The nature of series [2]: Drug level in human HCT-116 cells assessed as per million cells at 50 uM incubated for 6 hrs at 37 degC in presence of DMEM media with 10% FBS. In kind it is ADME, cell-based. As to conditions: hct-116, 6 h. In short, it runs like this: (§1)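 Cells were incubated with 50 μM compound for 6 h in 5 mL DMEM with 10% FBS, at 37 °C or at 4 °C. Cell-bound compound was quantified by a previously described method and expressed as nmol per million cells. The 4 °C incubation was used to estimate binding to the cell membrane through nonspecific association.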

Series [3] is described as follows: Drug level in human HCT-116 cells assessed as cell membrane bound compound level at 50 uM incubated for 6 hrs at 4 degC in presence of DMEM media with 10% FBS. The format is ADME, cell membranes. The settings on record: hct-116, 6 h. In outline:
as §1

The target of series [4] is T1, beta-catenin-B-cell lymphoma 9 protein complex (Homo sapiens, UniProt P35222).
T1 sequence (P35222 whole entry): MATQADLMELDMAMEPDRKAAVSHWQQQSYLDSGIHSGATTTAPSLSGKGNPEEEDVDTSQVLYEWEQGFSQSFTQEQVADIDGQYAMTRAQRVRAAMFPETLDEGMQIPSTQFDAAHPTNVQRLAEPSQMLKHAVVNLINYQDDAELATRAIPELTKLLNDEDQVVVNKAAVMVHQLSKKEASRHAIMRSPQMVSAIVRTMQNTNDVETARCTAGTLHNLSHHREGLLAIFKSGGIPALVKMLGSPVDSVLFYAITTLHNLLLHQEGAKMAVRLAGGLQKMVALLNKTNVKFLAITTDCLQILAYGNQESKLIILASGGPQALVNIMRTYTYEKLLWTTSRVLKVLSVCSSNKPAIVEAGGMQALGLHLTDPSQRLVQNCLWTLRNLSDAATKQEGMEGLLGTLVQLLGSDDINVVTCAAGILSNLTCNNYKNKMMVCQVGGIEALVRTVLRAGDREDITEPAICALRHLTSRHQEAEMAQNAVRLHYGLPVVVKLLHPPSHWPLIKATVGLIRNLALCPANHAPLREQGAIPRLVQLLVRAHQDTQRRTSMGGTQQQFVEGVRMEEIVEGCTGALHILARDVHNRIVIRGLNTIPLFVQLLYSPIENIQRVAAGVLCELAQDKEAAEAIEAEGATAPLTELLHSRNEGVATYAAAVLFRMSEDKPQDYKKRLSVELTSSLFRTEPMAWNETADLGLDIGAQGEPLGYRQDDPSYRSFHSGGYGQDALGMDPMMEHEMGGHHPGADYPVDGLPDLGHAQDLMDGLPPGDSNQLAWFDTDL
T1 sequence (O00512 whole entry): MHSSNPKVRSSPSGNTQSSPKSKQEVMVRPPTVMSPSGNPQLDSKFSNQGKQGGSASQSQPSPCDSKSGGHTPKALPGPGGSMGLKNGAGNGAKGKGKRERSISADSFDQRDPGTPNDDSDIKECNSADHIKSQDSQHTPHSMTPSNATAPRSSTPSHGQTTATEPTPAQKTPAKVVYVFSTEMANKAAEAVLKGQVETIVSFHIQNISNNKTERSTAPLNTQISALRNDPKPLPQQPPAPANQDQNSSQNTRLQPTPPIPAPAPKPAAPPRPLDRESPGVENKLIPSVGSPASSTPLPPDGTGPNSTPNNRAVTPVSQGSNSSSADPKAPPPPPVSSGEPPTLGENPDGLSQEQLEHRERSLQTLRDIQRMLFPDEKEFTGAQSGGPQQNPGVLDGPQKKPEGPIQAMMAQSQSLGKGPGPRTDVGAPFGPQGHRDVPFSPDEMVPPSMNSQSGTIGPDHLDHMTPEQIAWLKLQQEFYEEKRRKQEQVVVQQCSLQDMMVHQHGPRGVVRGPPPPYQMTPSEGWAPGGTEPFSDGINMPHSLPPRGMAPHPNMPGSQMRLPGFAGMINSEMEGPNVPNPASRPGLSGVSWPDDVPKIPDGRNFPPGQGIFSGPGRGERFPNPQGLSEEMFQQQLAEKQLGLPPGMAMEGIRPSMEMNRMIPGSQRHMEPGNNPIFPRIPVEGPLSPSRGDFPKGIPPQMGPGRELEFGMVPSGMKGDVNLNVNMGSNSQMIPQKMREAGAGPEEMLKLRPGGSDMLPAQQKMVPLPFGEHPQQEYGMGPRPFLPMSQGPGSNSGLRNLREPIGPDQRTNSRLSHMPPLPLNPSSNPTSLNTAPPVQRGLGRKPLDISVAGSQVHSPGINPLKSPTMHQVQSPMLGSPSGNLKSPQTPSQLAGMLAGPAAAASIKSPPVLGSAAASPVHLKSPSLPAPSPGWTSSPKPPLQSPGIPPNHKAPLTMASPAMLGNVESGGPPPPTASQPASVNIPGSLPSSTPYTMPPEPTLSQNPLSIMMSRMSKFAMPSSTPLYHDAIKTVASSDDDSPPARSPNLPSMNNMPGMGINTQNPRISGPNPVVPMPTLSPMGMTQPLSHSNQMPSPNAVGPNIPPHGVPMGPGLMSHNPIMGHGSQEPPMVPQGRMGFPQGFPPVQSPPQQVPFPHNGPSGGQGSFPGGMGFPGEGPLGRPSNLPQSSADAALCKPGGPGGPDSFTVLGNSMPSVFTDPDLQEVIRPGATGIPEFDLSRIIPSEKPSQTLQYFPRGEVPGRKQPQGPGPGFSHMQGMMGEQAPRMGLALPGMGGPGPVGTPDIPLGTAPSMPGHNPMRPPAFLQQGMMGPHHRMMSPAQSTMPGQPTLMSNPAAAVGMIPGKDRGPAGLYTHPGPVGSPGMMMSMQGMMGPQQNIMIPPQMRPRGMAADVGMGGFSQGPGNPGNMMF
Description: Inhibition of protein interaction between beta-catenin (unknown origin)/BCL9 (unknown origin) by Alpha-screen competitive inhibition assay. The format is protein-complex assay. In outline: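 Purified His6-tagged full-length β-catenin (40 nM) preincubated with biotinylated BCL9 (5 nM) for 30 min at 4 °C. Inhibitor dilutions then added, 1 h at 4 °C, followed by donor and acceptor beads (10 μg/mL final) for 1 h at 4 °C. IC50 obtained by nonlinear least-squares fit and converted to Ki by the Nikolovska-Coleska method. Triplicate, mean ± SD.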

Broadly, the Ki is the equilibrium dissociation constant of an inhibitor or competing ligand from its target. In series [1], `Cl.Cl.O=C(Nc1ccc(O[C@@H]2CCNC2)c(-c2cccc(-c3nn[nH]n3)c2)c1)c1ccc(O[C@H]2CCNC2)c(-c2ccc(F)c(F)c2)c1` showed a Ki greater than 915000 nM. In addition, the Drug uptake in series [2] was 6.6 nmol; in series [3] it was 77%.

`Cl.Cl.O=C(Nc1ccc(O[C@H]2CCNC2)c(-c2ccc(F)cc2)c1)c1ccc(O[C@H]2CCNC2)c(-c2ccc(F)c(F)c2)c1` registered a Ki in series [4] of 2100 nM.
